Measured values from BindingDB's records for doi:10.1021/np500803e (Chungbuk National University, 2015).

Molecular target: Signal transducer and activator of transcription 3 (Homo sapiens, UniProt P40763)
Assay: Inhibition of IL6-induced STAT3 activation in human Hep3B cells after 12 hrs by luciferase assay
Procedure, shortened: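 Hep3B cells stably carrying a pSTAT3-luciferase reporter, 2 × 10^4 cells/well, grown 24 h, then switched to serum-free medium. Stimulated with IL-6 (10 ng/mL) with or without sample for 12 h. Luciferase activity then read. IC50 taken as the mean of triplicate experiments. Stattic and genistein used as positive controls.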

Chain of Signal transducer and activator of transcription 3 (P40763 whole entry): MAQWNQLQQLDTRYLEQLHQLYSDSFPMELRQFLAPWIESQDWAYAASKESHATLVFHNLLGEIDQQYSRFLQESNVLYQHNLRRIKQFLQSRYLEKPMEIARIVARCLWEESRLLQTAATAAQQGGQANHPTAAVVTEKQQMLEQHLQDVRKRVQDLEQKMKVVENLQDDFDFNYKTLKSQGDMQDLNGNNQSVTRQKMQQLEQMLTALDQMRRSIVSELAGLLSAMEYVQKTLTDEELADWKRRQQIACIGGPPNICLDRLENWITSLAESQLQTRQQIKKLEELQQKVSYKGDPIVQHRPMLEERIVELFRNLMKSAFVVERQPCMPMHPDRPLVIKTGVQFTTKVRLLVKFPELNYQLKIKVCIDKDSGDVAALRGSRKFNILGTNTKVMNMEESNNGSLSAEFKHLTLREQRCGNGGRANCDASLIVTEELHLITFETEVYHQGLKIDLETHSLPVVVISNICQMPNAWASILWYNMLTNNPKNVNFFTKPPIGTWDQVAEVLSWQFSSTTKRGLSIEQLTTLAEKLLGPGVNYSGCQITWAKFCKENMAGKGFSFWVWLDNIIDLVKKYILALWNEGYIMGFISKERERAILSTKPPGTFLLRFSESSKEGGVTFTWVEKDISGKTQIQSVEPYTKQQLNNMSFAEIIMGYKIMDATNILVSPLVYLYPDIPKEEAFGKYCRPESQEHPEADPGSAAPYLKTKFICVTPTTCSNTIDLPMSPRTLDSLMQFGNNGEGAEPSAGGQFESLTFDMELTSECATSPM

Row | Structure (SMILES) | IC50
1 | C=C(C)C(=O)CC[C@](C)(O[C@@H]1O[C@H](CO[C@@H]2O[C@H](CO)[C@@H](O)[C@H](O)[C@H]2O)[C@@H](O)[C@H](O)[C@H]1O)[C@H]1CC[C@]2(C)[C@@H]1[C@H](O)C[C@@H]1[C@@]3(C)C[C@@H](O)[C@H](O)C(C)(C)[C@@H]3CC[C@]12C | 0.27 µM
2 | C=C(C)C(=O)CC[C@](C)(O[C@@H]1O[C@H](CO[C@@H]2O[C@@H](C)[C@H](O)[C@@H](O)[C@H]2O)[C@@H](O)[C@H](O)[C@H]1O)[C@H]1CC[C@]2(C)[C@@H]1[C@H](O)C[C@@H]1[C@@]3(C)C[C@@H](O)[C@H](O[C@@H]4O[C@H](CO)[C@@H](O)[C@H](O)[C@H]4O[C@@H]4O[C@H](CO)[C@@H](O)[C@H](O)[C@H]4O)C(C)(C)[C@@H]3CC[C@]12C | 19.2 µM
3 | CC(C)(/C=C/C[C@](C)(O[C@@H]1O[C@H](CO[C@@H]2O[C@H](CO)[C@@H](O)[C@H](O)[C@H]2O)[C@@H](O)[C@H](O)[C@H]1O)[C@H]1CC[C@]2(C)[C@@H]1[C@H](O)C[C@@H]1[C@@]3(C)C[C@@H](O)[C@H](O)C(C)(C)[C@@H]3CC[C@]12C)OO | > 30 µM
4 | C[C@@H]1O[C@@H](OC[C@H]2O[C@@H](O[C@@](C)(C/C=C/C(C)(C)OO)[C@H]3CC[C@]4(C)[C@@H]3[C@H](O)C[C@@H]3[C@@]5(C)C[C@@H](O)[C@H](O[C@@H]6O[C@H](CO)[C@@H](O)[C@H](O)[C@H]6O[C@@H]6O[C@H](CO)[C@@H](O)[C@H](O)[C@H]6O)C(C)(C)[C@@H]5CC[C@]34C)[C@H](O)[C@@H](O)[C@@H]2O)[C@H](O)[C@H](O)[C@H]1O | > 30 µM
5 | CC(C)(/C=C/C[C@](C)(O[C@@H]1O[C@H](CO)[C@@H](O)[C@H](O)[C@H]1O)[C@H]1CC[C@]2(C)[C@@H]1[C@H](O)C[C@@H]1[C@@]3(C)C[C@@H](O)[C@H](O[C@@H]4O[C@H](CO)[C@@H](O)[C@H](O)[C@H]4O[C@@H]4O[C@H](CO)[C@@H](O)[C@H](O)[C@H]4O)C(C)(C)[C@@H]3CC[C@]12C)OO | > 30 µM
6 | CC(C)/C=C/C[C@](C)(O[C@@H]1O[C@H](CO[C@@H]2O[C@@H](C)[C@H](O)[C@@H](O)[C@H]2O)[C@@H](O)[C@H](O)[C@H]1O)[C@H]1CC[C@]2(C)[C@@H]1[C@H](O)C[C@@H]1[C@@]3(C)C[C@@H](O)[C@H](O[C@@H]4O[C@H](CO)[C@@H](O)[C@H](O)[C@H]4O[C@@H]4O[C@H](CO)[C@@H](O)[C@H](O)[C@H]4O)C(C)(C)[C@@H]3CC[C@]12C | > 30 µM
7 | C[C@@H]1O[C@@H](OC[C@H]2O[C@@H](O[C@@](C)(C/C=C/C(C)(C)O)[C@H]3CC[C@]4(C)[C@@H]3[C@H](O)C[C@@H]3[C@@]5(C)C[C@@H](O)[C@H](O[C@@H]6O[C@H](CO)[C@@H](O)[C@H](O)[C@H]6O)C(C)(C)[C@@H]5CC[C@]34C)[C@H](O)[C@@H](O)[C@@H]2O)[C@H](O)[C@H](O)[C@H]1O | 17.1 µM
8 | CC(C)/C=C/C[C@](C)(O[C@@H]1O[C@H](CO[C@@H]2O[C@@H](C)[C@H](O)[C@@H](O)[C@H]2O)[C@@H](O)[C@H](O)[C@H]1O)[C@H]1CC[C@]2(C)[C@@H]1[C@H](O)C[C@@H]1[C@@]3(C)C[C@@H](O)[C@H](O[C@@H]4O[C@H](CO)[C@@H](O)[C@H](O)[C@H]4O)C(C)(C)[C@@H]3CC[C@]12C | 17.6 µM
9 | C=C(C)C(=O)CC[C@](C)(O[C@@H]1O[C@H](CO[C@@H]2O[C@@H](C)[C@H](O)[C@@H](O)[C@H]2O)[C@@H](O)[C@H](O)[C@H]1O)[C@H]1CC[C@]2(C)[C@@H]1[C@H](O)C[C@@H]1[C@@]3(C)C[C@@H](O)[C@H](O)C(C)(C)[C@@H]3CC[C@]12C | 0.59 µM
10 | CC(C)/C=C/C[C@](C)(O[C@@H]1O[C@H](CO[C@@H]2O[C@@H](C)[C@H](O)[C@@H](O)[C@H]2O)[C@@H](O)[C@H](O)[C@H]1O)[C@H]1CC[C@]2(C)[C@@H]1[C@H](O)C[C@@H]1[C@@]3(C)CC[C@H](O[C@@H]4O[C@H](CO)[C@@H](O)[C@H](O)[C@H]4O[C@@H]4O[C@H](CO)[C@@H](O)[C@H](O)[C@H]4O)C(C)(C)[C@@H]3CC[C@]12C | 4 µM
11 | CC(C)/C=C/C[C@](C)(O[C@@H]1O[C@H](CO[C@@H]2O[C@@H](C)[C@H](O)[C@@H](O)[C@H]2O)[C@@H](O)[C@H](O)[C@H]1O)[C@H]1CC[C@]2(C)[C@@H]1[C@H](O)C[C@@H]1[C@@]3(C)C[C@@H](O)[C@H](O)C(C)(C)[C@@H]3CC[C@]12C | 0.5 µM
